Data taken from publication PMC10757425 (Toxicology, 2023).
“Also recorded” adds a separate entry of the source.

Tests used:
[1] = 45-day study, female rats; ref Aqil et al., 2014; cited from earlier work
[2] = rats, dip-coated implants; ref Aqil et al. (2014); cited from earlier work
[3] = OH-PCB disposition in serum and tissues by GC-MS/MS; assay type: in vivo, Sprague-Dawley rats; conditions: for detection in serum, brain, liver, and lung / rank order of levels across serum and tissues: male rats, 28 days of 4-52 implant exposure
Summary of the method: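 Male Sprague-Dawley rats received a subcutaneous polymeric implant (1.3 ± 0.1 mg/g body weight) on the back at PND 28, loaded at 0, 1, 5 or 10% (w/w) test compound, for 28 days. Tissues (n=8/group) were homogenized in 2-propanol and liquid-liquid extracted, with surrogate-recovery and internal-standard correction. LOD came from sham tissues (mean + t0.01 × SD).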

[4] = test system: Sprague-Dawley rats; test: Y-maze; assay type: in vivo
[5] = In vitro release from polymeric implants; conditions: after 28 days
[6] = In vivo exposure dosimetry: 4-52 remaining in retrieved subcutaneous implants; design: species or system Sprague-Dawley rats; conditions: for In vivo exposure: 4-52 remaining in the implant / In vivo exposure: 4-52 remaining in the implant (%): subcutaneous implant, 28 days, male rats
Summary of the method: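 Male rats carried s.c. implants (0, 1, 5 or 10% w/w; 1.3 ± 0.1 mg/g bw) from PND 28 for 28 days. Retrieved implants were dissolved in 10 mL DCM, diluted 3-fold and read by UV/Vis at 285 nm against a matrix-matched calibration curve. Internal dose was taken as total load minus remaining amount, assuming 100% bioavailability.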

[7] = test system: Sprague-Dawley rats; test: Hole Board Test; assay type: in vivo
Summary of the method: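 Implant-exposed rats (n=15/group) were tested blind on exposure days 24–28. Each rat was released centrally for 5 min. Distance and head dips (ears passing through a hole) were video-tracked. Analysis: one-way ANOVA with Fisher's LSD; mean ± SD.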

[8] = General toxicity assessment; assay type: in vivo, Sprague-Dawley rats
Summary of the method: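 Rats arrived at 21 days old and were acclimated 7 days. At PND 28, under isoflurane with 1 mg/kg s.c. meloxicam, they received s.c. implants with 0, 1, 5 or 10% w/w test compound (1.3 ± 0.1 mg/g bw), n=15/group. Surgical site and behaviour were checked daily for 5 days. At PND 56, blood was taken by cardiac puncture, rats were perfused with cold PBS and organs harvested.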

[9] = test system: Sprague-Dawley rats; test: Open Field Test; assay type: in vivo; conditions: between the groups at any time epoch, two-way ANOVA
Summary of the method: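 Implant-exposed rats (n=15/group) were tested blind during exposure days 24–28. The opaque rectangular arena (~5000 cm2, 50 cm walls) was divided into central and outer zones. Each rat started in the center and explored freely for 30 min on two consecutive days. Overhead video tracking recorded distance travelled in 5-min epochs. Analysis: two-way ANOVA.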

[10] = test system: Sprague-Dawley rats; test: Elevated Plus Maze; assay type: in vivo
[11] = test system: Sprague-Dawley rats; test: Histopathology; assay type: in vivo; conditions: for prevalence of minimal liver inflammation (% of evaluated slides): sham 37.5%
Summary of the method: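 After 28 days of implant exposure, brain, accessory lobe of right lung and left lateral liver lobe were formalin-fixed and H&E stained (8 rats/group, 2 per cohort, random). A veterinary pathologist scored brain regions (prefrontal cortex, striatum, hippocampus, cerebellum) and lung and liver for inflammation (any immune cells), hemorrhage, edema, necrosis, apoptosis and morphology. Brain was also scored for gliosis; lung and liver for extramedullary hematopoiesis.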

[12] = administered orally with corn oil; ref Rostami and Juhasz, 2011; cited from earlier work
[13] = test system: rats; conditions: developmental exposure via the maternal diet, ref Boix et al., 2010; cited from earlier work

Clc1cc(Cl)c(-c2cc(Cl)c(Cl)cc2Cl)cc1Cl [PCB 153]
released from polymeric implants in vivo [1]: 73%

Clc1ccc(-c2cc(Cl)c(Cl)c(Cl)c2)cc1Cl [PCB 126]
liver weights compared to sham controls [2]: significantly increased
released from polymeric implants in vivo [1]: 49%

Oc1cc(Cl)c(-c2cc(Cl)c(O)cc2Cl)cc1Cl [4,4’-52, 4,4’-dihydroxy-2,2’,5,5’-tetrachlorobiphenyl]
detection in the brain ([3]; after 4-52 implant exposure): only found in the medium and high-dose groups
detection in the lung ([3]; after 4-52 implant exposure): detected
presence in the serum and liver ([3]; after 4-52 implant exposure): present in the serum and liver from all exposure groups
detection in serum, brain, liver, and lung [3]: detected
rank order of levels across serum and tissues [3]: serum > lung > liver > brain

Oc1cc(Cl)c(-c2cc(Cl)ccc2Cl)cc1Cl [4-52, 2,2’,5,5’-tetrachlorobiphenyl-4-ol]
Y-maze percentage of spontaneous alternation ([4]; all exposure groups, one-way ANOVA, p = 0.262): no significant changes; also recorded: did not affect
Y-maze total distance traveled ([4]; all exposure groups, one-way ANOVA, p = 0.300): no significant changes
Y-maze number of total entries ([4]; all exposure groups, one-way ANOVA, p = 0.342): no significant changes
Y-maze total distance traveled ([4]; medium-exposed group vs sham, post hoc Fisher’s LSD, p = 0.067): trend to decrease; also recorded: trend of a decrease
Y-maze total number of entries ([4]; medium-exposed group vs sham, post hoc Fisher’s LSD, p = 0.087): trend to decrease; also recorded: trend of a decrease
In vitro release: 4-52 remaining in the implant (%) ([5]; High group, 10% load): 5.2 ± 1.1%
In vitro release: 4-52 remaining in the implant (%) ([5]; Low group, 1% load): 3.4 ± 0.9%
In vitro release: 4-52 remaining in the implant (%) ([5]; Medium group, 5% load): 2.9 ± 1.8%
In vivo exposure: 4-52 remaining in the implant ([6]; High group, 10% load): 0.80 ± 0.40 mg
In vivo exposure: 4-52 remaining in the implant (%) ([6]; High group, 10% load): 6.9 ± 3.1%
In vivo exposure: 4-52 remaining in the implant ([6]; Low group, 1% load): 0.06 ± 0.02 mg
In vivo exposure: 4-52 remaining in the implant (%) ([6]; Low group, 1% load): 5.8 ± 2.3%
In vivo exposure: 4-52 remaining in the implant ([6]; Medium group, 5% load): 0.40 ± 0.20 mg
In vivo exposure: 4-52 remaining in the implant (%) ([6]; Medium group, 5% load): 6.3 ± 2.8%
4-52 left in the implants after in vivo exposure ([6]; after 28 days of exposure, range over loads): 5.8-6.9%
Hole Board Test total distance traveled ([7]; exposed vs sham groups, one-way ANOVA, p = 0.297): no significant differences
Hole Board Test number of head dipping ([7]; exposed vs sham groups, one-way ANOVA, p = 0.433): no significant differences; also recorded: did not affect
Hole Board Test total distance traveled ([7]; medium-exposed rats, post hoc Fisher’s LSD, p = 0.071): slightly reduced; also recorded: trend of a decrease
implantation site ([8]; end of 28-day study): no signs of adverse effects
adverse outcomes throughout the study ([8]; implants with 0, 1, 5 or 10% of 4-52, 28 days): No adverse outcomes
body weight gain ([8]; implants with 1, 5, 10% 4-52 vs sham, 28 days): No significant differences
other organ weights ([8]; subcutaneous 4-52 exposure, 28 days): no significant effects; also recorded: no other organ weights were affected
relative liver weight (% of body weight) ([8]; subcutaneous 4-52 exposure, 28 days, p < 0.001): decreased dose-dependently; also recorded: significant decrease
Open Field Test locomotor activity (travel distance) in 5 min epochs over 30 min [9]: no significant differences; also recorded: not altered
Elevated Plus Maze time in the open arm ([10]; high group, did not reach statistical significance, p = 0.076): marginally increased
Elevated Plus Maze time in the enclosed arm ([10]; high-exposed group vs sham, post hoc Fisher’s LSD, p = 0.043): significantly decreased
Elevated Plus Maze distance traveled in the enclosed arm ([10]; medium exposed group, post hoc Fisher’s LSD, p = 0.097): trend of reduction; also recorded: decreased
histopathological evaluation of brain and lung ([11]; exposed or sham rats, 28 days): no overt treatment-specific lesions
prevalence of minimal liver inflammation (% of evaluated slides) ([11]; high dose group): 75%
prevalence of minimal liver inflammation (% of evaluated slides) ([11]; low dose group): 12.5%
prevalence of minimal liver inflammation (% of evaluated slides) ([11]; medium dose group): 25%
levels in serum and tissues versus 4-52 dose ([3]; all compartments): increased with increasing 4-52 doses
detection in serum, brain, liver, and lung [3]: detected
rank order of levels across serum and tissues [3]: serum >> liver > lung > brain

Clc1ccc(Cl)c(-c2cc(Cl)ccc2Cl)c1 [PCB 52, 2,2’,5,5’-Tetrachlorobiphenyl]
oral bioavailability rate [12]: 52.9%
Y-maze performance [13]: did not affect
motor coordination [13]: impaired
